Results from different studies.
Compare with care: the assays were run in different laboratories.
Matrix: plasma

SMILES	system	conditions	half-life [h]
C1=C/COCc2cc(ccc2OCCN2CCCC2)Nc2nccc(n2)-c2cccc(c2)COC/1	male Sprague-Dawley rat	oral, 36 mg/kg	12.1
CC(C)(N)COCC(=O)N1CCC[C@H](C(=O)NCc2nc(-c3ccc(C(F)(F)F)cc3)cs2)C1	male Sprague-Dawley rat	oral, 3 mg/kg	7.3
COc1nc(-c2cccc(-c3ccccc3)c2C)ccc1CNCCNC(=O)CCCCCCCCCCC(=O)N1CCN(CCNC(=O)c2cc3c(=O)n4cccc(C)c4nc3n(CCc3cccs3)c2=N)CC1	male Sprague-Dawley rat	intravenous, 2 mg/kg	5.8
CCOCC(=O)N1CCC[C@H](C(=O)NCc2nc(-c3ccc(C)nc3)cs2)C1	male Sprague-Dawley rat	intravenous, 1 mg/kg	2.1
COc1cc(-c2cc(C(C)=O)n3ccccc23)c(OC)cc1Cn1ccnc1	male Sprague-Dawley rat	intravenous, 5 mg/kg	0.75
Cc1nc(Nc2ncc(C(=O)Nc3c(C)cccc3Cl)s2)cc(N2CC[C@H](N)C2)n1	male Sprague-Dawley rat	intravenous, 1 mg/kg	3.8
CC[C@@H]([C@H](C)O)n1ncn(-c2ccc(N3CCN(c4ccc(OC[C@@H]5CO[C@@](Cn6cncn6)(c6ccc(F)cc6F)C5)cc4)CC3)cc2)c1=O	Sprague-Dawley rat	oral, 40 mg/kg	15.7
CNS(=O)(=O)c1ccc(Nc2ncc(C(F)(F)F)c(N3CCC[C@](C)(O)C3)n2)c(C)c1	rat	intravenous, 2 mg/kg	0.8
CCONC(=O)N1CCC[C@H](C(=O)NCc2nc(-c3ccc(C#N)cc3)cs2)C1	male Sprague-Dawley rat	oral, 3 mg/kg	14
C[C@]1(O)CCCN(c2nc(Nc3ccc(S(=O)(=O)N[C@H]4CC[C@H](CN5CCN(c6ccc(C7CCC(=O)NC7=O)cc6F)CC5)CC4)cc3F)ncc2C(F)(F)F)C1 (stereo partly shown)	rat	intravenous, 2 mg/kg	3.7
Cc1cc2c(C(N)=O)cccc2n1-c1nc2c(c(NCc3ccccc3)n1)CCCN2	male Sprague-Dawley rat	oral, 10 mg/kg, single dose	1.2
COc1ccc(N(Cc2csc(-c3ccccc3)n2)C(=O)CCCCCC(=O)NO)cc1	female Sprague-Dawley rat	intravenous, 5 mg/kg	0.63
Cc1cc(S(=O)(=O)NC2CC(N3CC[C@@H](OC4CN(c5cccc6c5n(C)c(=O)n6C5CCC(=O)NC5=O)C4)[C@H](F)C3)C2)ccc1Nc1ncc(C(F)(F)F)c(N2CCC[C@](C)(O)C2)n1 (stereo partly shown)	rat	intravenous, 2 mg/kg	2.4
